Hits are enriched below; roughly 2.6% of the tested compounds scored in any of these assays.
Rad51 HR inh: Rad51 (human) homologous recombination inhibition; AID 1385; 200,000 tested, 0.085% active; inhibition, % at 10 µM; hRad51 DNA strand exchange, fluorescence dequenching;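 active = inhibition above 40% at the single screening dose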
Target sequence (Q06609 whole entry, looked up): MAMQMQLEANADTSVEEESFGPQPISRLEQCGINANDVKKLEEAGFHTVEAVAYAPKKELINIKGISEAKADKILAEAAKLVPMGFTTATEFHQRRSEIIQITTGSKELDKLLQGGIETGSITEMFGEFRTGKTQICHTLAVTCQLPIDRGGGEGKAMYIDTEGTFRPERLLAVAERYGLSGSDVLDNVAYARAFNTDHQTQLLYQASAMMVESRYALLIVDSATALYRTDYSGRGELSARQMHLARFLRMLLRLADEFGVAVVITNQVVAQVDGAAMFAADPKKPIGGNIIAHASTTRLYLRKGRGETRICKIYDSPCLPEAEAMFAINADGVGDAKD
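material = hRad51 filaments on single-stranded DNA | timing = filaments 15 min 37 °C, then compound 30 min | signal = FRET fluorescence dequenching, excitation 485 nm, emission 520 nm | benchmarks = control wells and blank wells on each plate | evaluation = percent inhibition relative to plate controls and blanks | compound = 10 µM final, single point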
CHT PAM: allosterically activates the human high affinity choline transporter; Q9GZV3; CHT-expressing cells, membrane potential dye, choline EC20; active compounds read high; LV-AA mutant CHT in HEK293 cells; B-score at 10 µM; 310,000 tested, 0.49% active; AID 488977;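 active = initial fluorescence not abnormally high and integrated response B-score, plate-corrected, over 3 SD above library mean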
Cl transport mod: modulators of human KCC2 chloride dependent transport | Q9H2X9 | KCC2 cells, thallium flux FluoZin-2 fluorescence | B-score of Tl+ flux slope (higher = more flux/activation; lower = inhibition) at 10 µM | 190,000 tested, 2.2% active | AID 1456;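 active = thallium flux slope and its plate-corrected score both differing from the plate sample mean at a set confidence after two filtering rounds, in either direction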;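 also: slope of fluorescence scaled to starting intensity during 10 to 20 s after thallium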
CHT block: inhibitors of human choline transporter CHT | Q9GZV3 | CHT-expressing cells, membrane potential dye, choline response; active compounds read low | B-score at 10 µM | 310,000 tested, 0.86% active | AID 488975;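 active = B-score over 3 SD under the library average, and starting fluorescence ratio not unusually high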;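 also: choline stimulus applied at its EC90 after an EC20 pre-addition; B-score computed on integrated fluorescence ratio after choline addition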
KCC2 sec1: KCC2 (human) modulation, secondary assay. HEK293-KCC2, thallium flux, FluoZin2 fluorescence; active compounds read high. normalised thallium flux (F/F0 slope) at 10 µM. shares compounds with Cl transport mod. AID 1713. 3,700 tested, 15% active;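 active = thallium flux slope above the same plate's solvent-only control mean plus 3 SD; inconclusive = the two replicate wells disagree; inactive = no significant difference from solvent-only control wells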
KCC2 bumet counter: bumetanide-insensitive thallium flux in KCC2 cells with ouabain, counter-screen; shares compounds with Cl transport mod; normalized thallium flux at 10 µM; AID 1714; 3,700 tested, 49% active; HEK293-KCC2 + bumetanide/ouabain, thallium flux FluoZin2; active compounds read high;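 active = thallium entry rate above the same plate's blocked-transporter control wells by more than 3 SD; inconclusive = the two repeat wells disagree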;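 also: raw slope of fluorescence over initial fluorescence between 10 and 20 s after thallium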
KCC2 secondary2: confirmation of human KCC2 transport modulators. normalized thallium flux at 10 µM. HEK293-KCC2, thallium flux FluoZin2 fluorescence; actives lie on both sides; F/F0 rise rate, 10–20 s post-thallium. 3,700 tested, 23% active. AID 1715. shares compounds with Cl transport mod;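 active = thallium flux slope more than 3 SD above or below the plate's solvent-only control mean, mostly below; inconclusive = the two repeat wells disagreed; inactive = no significant shift from solvent-only controls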
HEK counter1: acts in parental HEK cells, KCC2 counter-screen; HEK293 parental cells, thallium flux FluoZin2, ouabain; baseline-ratio fluorescence slope, 10–20 s after thallium; 3,700 tested, 46% active; thallium flux rate (normalised fluorescence) at 10 µM; shares compounds with Cl transport mod;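 active = thallium flux rate significantly above the same plate's solvent-only control wells, beyond their mean plus 3 SD; inconclusive = the two replicate wells gave conflicting results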
KCC2 ouabain: KCC2 (human) modulation, ouabain retest. shares compounds with Cl transport mod. HEK293-KCC2, thallium flux FluoZin2 fluorescence; bidirectional: low = inhibitor, high = activator. raw Tl+ flux slope (below DMSO = inhibition, above = activation) at 10 µM. 3,700 tested, 48% active. AID 1717;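 active = thallium flux slope beyond 3 SD from same-plate DMSO control mean in most replicates, usually higher, sometimes lower; inconclusive = repeat tests gave conflicting results; inactive = no significant difference from controls in most replicates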;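 also: slope of initial-normalized fluorescence between seconds 10 and 20 after thallium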
HEK293 Tl flux2: acts in parental HEK cells, second KCC2 counter-screen; shares compounds with Cl transport mod; HEK293 parental, thallium flux FluoZin-2 fluorescence slope; thallium flux slope at 10 µM; 3,700 tested, 33% active;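 active = thallium flux slope above the same plate's solvent-control mean plus 3 SD in both duplicate wells; inconclusive = duplicate wells that disagreed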;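 also: run without ouabain in cells lacking the KCC2 cotransporter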
Of the large screens only hits and unclear results are named; the others gave an inactive call (follow-up assays come after a bar, where shown).

CCCn1c(-c2ccc[nH]c2=O)nc2cc(C)c(C)cc21	none (no result: Rad51 HR inh)
Cc1onc(-c2c(F)cccc2Cl)c1C(=O)Nc1sc2c(c1C#N)CCC(C(C)(C)C)C2 (stereo not drawn)	none
CCNC(=S)N/N=C(\C)c1ccc2ccccc2c1OC(F)F	Cl transport mod 7.69 | KCC2 sec1 0.0121 | KCC2 bumet counter 0.0625 | KCC2 secondary2 inactive | HEK counter1 0.0218 | KCC2 ouabain 0.0456 | HEK293 Tl flux2 0.0149
S=c1[nH]c2ccc(Cl)cc2s1	Cl transport mod 86 (no result: Rad51 HR inh) | KCC2 sec1 0.043 | KCC2 bumet counter 0.098 | KCC2 secondary2 0.085 | HEK counter1 0.087 | KCC2 ouabain 0.087 | HEK293 Tl flux2 0.058
COC(=O)c1sccc1NC(=O)CC1C(=O)NCCN1C(=O)Nc1ccc(C(F)(F)F)cc1 (stereo not drawn)	none
CCCN1C(=O)/C(=C/c2ccccc2OCc2ccc(C(=O)O)cc2)NC1=S	none (no result: Rad51 HR inh)
Cn1cccc1C(=O)OCC(=O)N1c2ccccc2NC(=O)C1(C)C	none
CCCCOc1ccc(-c2c(C#N)c(N)nc(SCC(N)=O)c2C#N)cc1	Cl transport mod -6.4 | KCC2 sec1 inactive | KCC2 bumet counter inactive | KCC2 secondary2 inactive | HEK counter1 inactive | KCC2 ouabain 0.017 | HEK293 Tl flux2 inconclusive
CCCC(=O)NC(=S)Nc1ccc(C(C)=O)cc1	none (no result: Rad51 HR inh)
COC(=O)COC(=O)CC(CC(N)=O)c1ccccc1 (stereo not drawn)	none
Cc1c(Cl)cccc1NS(=O)(=O)c1ccc(-c2ccc(=O)[nH]n2)o1	none (no result: Rad51 HR inh, Cl transport mod)
COc1ccccc1CNS(=O)(=O)c1ccc(-c2cnc(C3CC3)o2)cc1	none (no result: Rad51 HR inh, Cl transport mod)
NC(=S)N=Nc1c(O)[nH]c2c(Br)cc(Br)cc12	Cl transport mod 25 | KCC2 sec1 inactive | KCC2 bumet counter 0.027 | KCC2 secondary2 0.04 | HEK counter1 0.018 | KCC2 ouabain 0.036 | HEK293 Tl flux2 0.017
O=C(Nc1nc2c(Br)cc(Br)cc2c(=O)s1)c1ccco1	Cl transport mod 17 | KCC2 sec1 0.027 | KCC2 bumet counter 0.03 | KCC2 secondary2 inactive | HEK counter1 0.04 | KCC2 ouabain 0.032 | HEK293 Tl flux2 0.013
O=C(N/N=C/c1ccccn1)c1sc2ccccc2c1Cl	Cl transport mod 153 | KCC2 sec1 0.0091 | KCC2 bumet counter 0.11 | KCC2 secondary2 0.054 | HEK counter1 0.1 | KCC2 ouabain 0.089 | HEK293 Tl flux2 0.082
CCc1ccc(Nc2nnc(SCc3cc(=O)n4ccsc4n3)s2)cc1	Cl transport mod -8.5 (no result: Rad51 HR inh) | KCC2 sec1 inactive | KCC2 bumet counter inactive | KCC2 secondary2 0.021 | HEK counter1 inactive | KCC2 ouabain 0.011 | HEK293 Tl flux2 inactive
O=C(/C=N/NC(=O)c1ccccc1Br)c1ccccc1	Cl transport mod 8 | KCC2 sec1 inactive | KCC2 bumet counter 0.019 | KCC2 secondary2 inactive | HEK counter1 0.02 | KCC2 ouabain inconclusive | HEK293 Tl flux2 0.018
CCCCCCCCC(=O)N/N=C/c1cccc(Br)c1	Cl transport mod 5.49 | KCC2 sec1 inactive | KCC2 bumet counter inconclusive | KCC2 secondary2 inactive | HEK counter1 inactive | KCC2 ouabain inactive | HEK293 Tl flux2 inactive
CCc1ccc(Nc2nnc(SCC(=O)Nc3sccc3C(N)=O)s2)cc1	Cl transport mod -4.9 | KCC2 sec1 inactive | KCC2 bumet counter inactive | KCC2 secondary2 0.023 | HEK counter1 inactive | KCC2 ouabain inconclusive | HEK293 Tl flux2 inactive
O=C(COc1cccc(Br)c1)N/N=C/C(=O)c1ccccc1	Cl transport mod 5.9 | KCC2 sec1 inactive | KCC2 bumet counter 0.014 | KCC2 secondary2 inactive | HEK counter1 0.012 | KCC2 ouabain inconclusive | HEK293 Tl flux2 0.015
COc1ccc(OC)c(Nc2nc(NCCO)c3ccccc3n2)c1	none (no result: Rad51 HR inh, Cl transport mod)

Screening data (PubChem)
